Source: ChEMBL document CHEMBL5376016, “Synthesis of novel rapanone derivatives via organocatalytic reductive C-alkylation: biological evaluation of antioxidant properties, in vivo zebrafish embryo toxicity, and docking studies” (RSC Med Chem, 2024)

Experiments:
[1] = Acute toxicity in zebrafish embryo assessed as survival rate at 96 hrs post fertilization relative to control; parameters: species or system Danio rerio; concentration or dose not given beside the values; details: in vivo
Procedure, shortened: (§1)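 Lethality endpoints were coagulation and absence of heartbeat, checked by inverted microscope. Survival was compared with untreated embryos across three independent experiments; mean ± SD, ANOVA.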

[2] = Acute toxicity in zebrafish embryo assessed as morphological changes at upto 160 uM measured after 48 hrs post fertilization relative to control; parameters: species or system Danio rerio; details: in vivo
Procedure, shortened: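 Wild-type Danio rerio embryos were exposed in milli-Q water with compound dissolved in DMSO (≤0.25 v/v final). Controls were milli-Q water and water with DMSO. Embryos were held at 26.8 ± 1 °C and scored by inverted microscope at 24–96 hpf, after exposure at 160 µM, for bent spine, yolk sac edema, pericardial edema, short tail and bent tail.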

[3] = Acute toxicity in zebrafish embryo assessed as hatching rate at 20 to 160 uM measured after 48 hrs post fertilization relative to control; parameters: species or system Danio rerio; details: in vivo, dose 20-160 µM
Procedure, shortened: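 Controls were water and water with 0.5% DMSO. Incubation at 26.8 ± 1 °C, 20 embryos per well. Hatching scored over 0–96 hpf under an inverted microscope. Triplicate, three independent experiments; mean ± SD; ANOVA.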

[4] = Antioxidant activity assessed as DPPH radical scavenging activity after 30 mins by spectrophotometric analysis; format: functional
Procedure, shortened: (§2)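 Ascorbic acid was the reference standard. For DPPH, 0.2 mM DPPH in methanol was kept in the dark, mixed with compound at 5–160 µM (DMSO stock), and incubated 30 min in the dark at room temperature, then A517 was read. %RSA = (Ac−As)/Ac×100. Triplicate runs; IC50 taken from the plot of % scavenging versus concentration.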

[5] = Antioxidant activity assessed as ABTS radical scavenging activity after 6 mins by spectrophotometric analysis relative to control; format: functional; parameters: concentration or dose not given beside the values
[6] = Antioxidant activity assessed as ABTS radical scavenging activity after 6 mins by spectrophotometric analysis; format: functional
[7] = Antioxidant activity assessed as DPPH radical scavenging activity after 30 mins by spectrophotometric analysis relative to control; format: functional; parameters: concentration or dose not given beside the values; procedure, shortened: as §2
[8] = Acute toxicity in zebrafish embryo assessed as survival rate at 20 uM measured after 96 hrs post fertilization relative to control; parameters: species or system Danio rerio; details: in vivo; procedure, shortened: as §1
[9] = Acute toxicity in zebrafish embryo assessed as survival rate at 160 uM measured after 96 hrs post fertilization relative to control; parameters: species or system Danio rerio; details: in vivo; procedure, shortened: as §1

Row | SMILES | survival at 96 h ([1]; read-out: Survival) [%] | Activity [2] | Activity [3] [%] | IC50 [4] [µM] | Activity [5] [%] | IC50 [6] [µM] | Activity [7] [%] | survival at 96 h ([1]; read-out: Activity) [%] | survival at 96 h, 20 µM [8] [%] | survival at 96 h, 160 µM [9] [%]
1 | CCCCCCCCCCCC1=C(O)C(=O)C(Cc2ccc([N+](=O)[O-])cc2)=C(O)C1=O | > 90 | Non-Toxic | 51.33 | 4.9 | 52.1 | 5.25 | 50.3 | – | – | –
2 | CCCCCCCCCCCC1=C(O)C(=O)C(Cc2ccc(F)cc2)=C(O)C1=O | > 90 | Non-Toxic | 51.33 | 4.65 | 52.1 | 5.22 | 50.3 | – | – | –
3 | CCCCCCCCCCCC1=C(O)C(=O)C(Cc2cc(OC)c(OC)c(OC)c2)=C(O)C1=O | – | Non-Toxic | 75.66 | 2.95 | 80.2 | 2.48 | 80 | 70 | 52 | 70
4 | CCCCCCCCCCCC1=C(O)C(=O)C(CCCl)=C(O)C1=O | > 90 | Non-Toxic | 51.33 | 4.6 | 52.1 | 4.41 | 50.3 | – | – | –
5 | CCCCCCCCCCCC1=C(O)C(=O)C(Cc2ccccc2)=C(O)C1=O | – | Non-Toxic | 75.66 | 3.18 | 80.2 | 2.71 | 71.1 | 70 | 52 | 70
6 | CCCCCCCCCCCC1=C(O)C(=O)C(Cc2ccc(C)cc2)=C(O)C1=O | – | Non-Toxic | 75.66 | 1.81 | 90.3 | 1.81 | 89.4 | 70 | 52 | 70
7 | CCCCCCCCCCCC1=C(O)C(=O)C(Cc2ccc(Cl)cc2)=C(O)C1=O | > 90 | Non-Toxic | 51.33 | 4.93 | 52.1 | 4.99 | 50.3 | – | – | –
8 | CCCCCCCCCCCC1=C(O)C(=O)C(Cc2ccc(Cl)cc2Cl)=C(O)C1=O | > 90 | Non-Toxic | 51.33 | 4.74 | 52.1 | 4.43 | 50.3 | – | – | –
9 | CCCCCCCCCCCC1=C(O)C(=O)C(Cc2ccc(OC)cc2)=C(O)C1=O | – | Non-Toxic | 75.66 | 3.16 | 80.2 | 2.72 | 71.1 | 70 | 52 | 70
10 | CCCCCCCCCCCC1=C(O)C(=O)C(Cc2ccccc2C)=C(O)C1=O | – | Non-Toxic | 75.66 | 2.51 | 80.2 | 2.05 | 80 | 70 | 52 | 70
11 | CCCCCCCCCCCC1=C(O)C(=O)C(Cc2ccccc2C#N)=C(O)C1=O | > 90 | Non-Toxic | 51.33 | 4.43 | 52.1 | 5.01 | 50.3 | – | – | –
12 | CCCCCCCCCCCC1=C(O)C(=O)C(Cc2c(OC)cc(OC)cc2OC)=C(O)C1=O | – | Non-Toxic | 75.66 | 3.07 | 80.2 | 2.6 | 71.1 | 70 | 52 | 70
